Measurements of several laboratories.
Protocols differ between the studies behind these lines.
Target: Homeodomain-interacting protein kinase 3 (HIPK3, Homo sapiens, UniProt Q9H422)

SMILES | read-out | mode | technique | tested at | endpoint | result
CN1CCN(C(=O)c2ccc(NC(=O)Nc3ccc(N(C)c4ccnc(Nc5ccc(CS(C)(=O)=O)cc5)n4)cc3)cc2)CC1 | binding |  | competition with immobilised ligand | 1 µM | remaining binding | 71%
C=CC(=O)N1CCC([C@@H]2CCNc3c(C(N)=O)c(-c4ccc(Oc5ccccc5)cc4)nn32)CC1 | enzyme activity | inhibitor |  | 1 µM | inhibition | 4%
C#Cc1cc(-c2cc(Nc3nc(N[C@@H](C)c4ccc(F)cn4)ncc3Cl)n[nH]2)ccc1C=O | enzyme activity | inhibitor |  | 0.2 µM | inhibition | 39.6%
CO[C@@H]1[C@H](N(C)C(=O)c2ccccc2)C[C@H]2O[C@]1(C)n1c3ccccc3c3c4c(c5c6ccccc6n2c5c31)C(=O)NC4 | enzyme activity | inhibitor |  | 1 µM | inhibition | 30%
Cc1ccc(NC(=O)c2ccnc(C(F)(F)F)c2)cc1-c1cc(OCCO)nc(N2CCOCC2)c1 | binding |  | competition with immobilised ligand | 1 µM | remaining binding | 98%
C1=C/COCc2cc(ccc2OCCN2CCCC2)Nc2nccc(n2)-c2cccc(c2)COC/1 | binding |  |  | 0.1 µM | remaining binding | 15%
CC(C)S(=O)(=O)c1ccc2nccc(Nc3ccc4sc(C5CCCC5)nc4c3)c2c1 | enzyme activity | inhibitor |  | 1 µM | activity vs control | 102%
CCCCC(=O)Nc1ccc(-c2ccc3ncn(CCC)c(=O)c3c2)cn1 | binding |  | competition with immobilised ligand | 0.5 µM | remaining binding | 100%
